These results are taken from publication PMC9059958 (RSC Advances, 2019).

In brackets after ≈: the same amount, converted by molar mass.

Series [1] relates to HEK-293, HeLa and Cos-7 cells. As to the kind of experiment: Mammalian cell cytotoxicity. In kind it is cell-based. As to conditions: 1/2 MIC; 24 hours; XTT. In outline:
(§1)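 HEK-293, HeLa and Cos-7 cells kept in DMEM with 10% FBS and 1% penicillin–streptomycin. Seeded at 3 × 10^4 cells per well and grown 24 h to 80–90% confluence. […] XTT assay: absorbance at 450 nm, 690 nm background. Percent survival versus untreated cells, three replicates, mean ± SD.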
In general terms: Formazan colour is commonly taken as a measure of viable cells.

In series [2] the test system is tet^R E. coli. As to the kind of experiment: Combination. As to conditions: for Fold enhancement: tetracycline, amphiphile 20 μM, Tet^R E. coli. In kind it is cell-based, Escherichia coli.
The next series concerns human hepatocytes. The series is described as follows: Human hepatocyte cell viability. The series is classed as cell-based. As to conditions: 72 h, read-out: EC50 against human hepatocytes. In short, it runs like this:
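Human hepatocytes treated with 1–100 μM test compound, or CCCP as control, for 72 h. Survival then determined.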

A further series addresses T1, NorA efflux pump (Staphylococcus aureus, UniProt P0A0J7).
T1 sequence (P0A0J7 1-388): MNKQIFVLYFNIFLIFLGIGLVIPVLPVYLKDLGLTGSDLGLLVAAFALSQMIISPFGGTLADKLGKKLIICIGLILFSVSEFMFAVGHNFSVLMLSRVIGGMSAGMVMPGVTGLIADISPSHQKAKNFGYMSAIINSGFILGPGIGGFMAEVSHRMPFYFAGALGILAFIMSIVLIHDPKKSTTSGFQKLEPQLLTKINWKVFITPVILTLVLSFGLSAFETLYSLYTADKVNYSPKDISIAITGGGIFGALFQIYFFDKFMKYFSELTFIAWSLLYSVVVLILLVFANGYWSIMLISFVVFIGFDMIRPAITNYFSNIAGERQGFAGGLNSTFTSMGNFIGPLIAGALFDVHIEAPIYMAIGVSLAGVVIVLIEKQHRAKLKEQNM
The series is described as follows: Efflux pump inhibition. The series is classed as cell-based. As to conditions: read-out: inhibition of NorA activity, lower than for 3 or 4. In outline: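 S. aureus 1199B knocked back to OD600 0.550, then loaded with ethidium bromide (10 μg mL−1) plus 100 μM CCCP in MHII at OD600 1.000 for 20 min at room temperature. Spun, held on ice, warmed 5 min, adjusted to OD600 0.800. Added to wells containing test compound, CCCP or reserpine. Fluorescence read at ex 530/em 600 nm every minute for 20 min. Three runs, SD.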

The subject of the next series is E. faecalis (VanA). As to the kind of experiment: MIC screening. The series is classed as cell-based, Enterococcus faecalis. In outline: (§2)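 Broth microdilution. Overnight cultures knocked back to OD600 0.100 and grown at 37 °C to OD600 0.500. Final inoculum 4 × 10^5 CFU mL−1 in cation-adjusted MHII; S. pneumoniae in CA-MHB with 5% LHB; tetR E. coli in LB with 100 μg mL−1 ampicillin. Final DMSO 0.5% v/v. Incubated 18–20 h at 37 °C, then OD600 read. MIC is ≥90% inhibition versus untreated cells. Triplicate wells, repeated on two further plates.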

A further series deals with E. faecalis (control). As to the kind of experiment: MIC screening. In kind it is cell-based, Enterococcus faecalis. In short, it runs like this: as §2
In the next series the test system is E. coli (WT). The series is described as follows: MIC screening. The series is classed as cell-based. As to conditions: Escherichia coli. In short, it runs like this:
as §2

A further series concerns E. coli (Tol-). As to the kind of experiment: MIC screening. The series is classed as cell-based. As to conditions: Escherichia coli. In outline:
as §2

Another series deals with E. aerogenes (R:Cep). The series is described as follows: MIC screening. The series is classed as cell-based, Enterobacter aerogenes. As to conditions: Klebsiella aerogenes. In outline: as §2
A further series relates to P. aeruginosa (R:Mero). The series is described as follows: MIC screening. The series is classed as cell-based. As to conditions: Pseudomonas aeruginosa. In short, it runs like this:
as §2

The test system of series [3] is S. aureus 1199B. The series is described as follows: MIC against NorA expressing S. aureus 1199B. The series is classed as cell-based. As to conditions: Staphylococcus aureus. In outline:
as §2

In series [4] the test system is tet^R E. coli. As to the kind of experiment: MIC against efflux pump expressing tet^R E. coli. In kind it is cell-based. As to conditions: Escherichia coli. In outline:
as §2

Series [5] can be described thus: Solubility in combination assay. As to conditions: combination assay medium.
For a further series, the system named is S. pneumoniae (control). As to the kind of experiment: MIC screening. In kind it is cell-based. As to conditions: Streptococcus pneumoniae. In outline: as §2
A further series relates to MRSA. The series is described as follows: MIC against MRSA as stated in text. As to conditions: Staphylococcus aureus. The series is classed as cell-based. In outline: as §2
The test system of a further series is MRSA (control). The series is described as follows: MIC screening. The series is classed as cell-based. As to conditions: Staphylococcus aureus. In outline:
as §2

The subject of another series is MRSA (USA 300). The series is described as follows: MIC screening. In kind it is cell-based. As to conditions: Staphylococcus aureus, MRSA|USA300. In outline:
as §2

The subject of the next series is S. aureus (control). The series is described as follows: MIC screening. The series is classed as cell-based. As to conditions: Staphylococcus aureus. In outline:
as §2

For another series, the system named is MRSA (USA100). The series is described as follows: MIC screening. In kind it is cell-based. As to conditions: Staphylococcus aureus. In short, it runs like this:
as §2

Series [6] has as its system tet^R E. coli. As to the kind of experiment: Resistance development by sequential culturing. The series is classed as cell-based, Escherichia coli. As to conditions: 15 days. In short, it runs like this: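 Serial passage of tetR E. coli in LB over 15 days, with minocycline as comparator. […] Each day, cells from the second-highest concentration that allowed growth were diluted 1:100 into fresh media at 0.25–4× MIC. Cultures growing above the MIC were passaged on antibiotic-free LB agar and the MIC was redetermined. Mean of three trials.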

In series [7] the test system is S. aureus 1199B. The series is described as follows: Membrane permeability using propidium iodide. The series is classed as cell-based, Staphylococcus aureus. As to conditions: 0.1% (1.6 mM).
Series [8] has as its system tet^R E. coli. As to the kind of experiment: Membrane permeability using propidium iodide and FDA. The series is classed as cell-based, Escherichia coli. In outline: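 tetR E. coli grown overnight with 100 μg mL−1 ampicillin (37 °C, 200 RPM) and knocked back to OD600 0.550. Treated 30 min at half-MIC; Triton X-100 and DMSO controls; DMSO 0.5%. Washed (3000 × g, 5 min) into PBS, then stained with propidium iodide (30 μM) and fluorescein diacetate (60 μM) for 30 min at 37 °C. Washed again and imaged by confocal microscopy.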

A further series deals with Cos-7 cells. The series is described as follows: Mammalian cell cytotoxicity. The series is classed as cell-based, simian. As to conditions: 1/2 MIC; 24 hours; XTT. In short, it runs like this:
as §1

The subject of a further series is HEK-293 cells. The series is described as follows: Mammalian cell cytotoxicity. In kind it is cell-based, human. As to conditions: 1/2 MIC (4: 1 μM; colistin 0.125 μM); 24 hours; XTT.
Series [9] has as its system tet^R E. coli. The series is described as follows: Potassium transport. The series is classed as cell-based, Escherichia coli. As to conditions: 30 μM. In outline:
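tetR E. coli pelleted at 2000 × g, resuspended in PBS and adjusted to OD 1.300. Stirred suspension monitored with a K+-selective electrode. Multiple test compound concentrations; mV recorded every 30 s for 15 min. [K+] calculated from a calibration curve. Total potassium pool from cells heated at 100 °C for 30 min, set as 100%. Three trials, SD.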

[10] abbreviates: amphiphile at 1/2 MIC, tet^R E. coli.

By EC50 is commonly meant the concentration giving half of the maximal effect. What is called inhibition is how much of the control response was suppressed. As to `N#CC(C#N)=NNc1cccc(Cl)c1` [CCCP, carbonyl cyanide 3-chlorophenylhydrazone], in series [1], the cytotoxicity result is on record as “cytotoxic”. In the series with tet^R E. coli [2] (setting [10]), the “FIC index with tetracycline” value turned out to be 0.75 and the “increase (recovery) in activity of tetracycline” value came to 4 fold. Moreover, in the series with human hepatocytes, the concentration for a half-maximal effect (EC50) came to 5 µM. Moreover, the inhibition at 4 µM on NorA efflux pump is ~30%.
As usually defined, the MIC is the least concentration at which growth counts as inhibited. Low values mean greater potency, high ones weaker potency. As for `CCCCCCCCCC(=O)N[C@@H](Cc1c[nH]c2ccccc12)C(=O)N[C@H](CC(N)=O)C(=O)N[C@@H](CC(=O)O)C(=O)N[C@@H]1C(=O)NCC(=O)N[C@@H](CCCN)C(=O)N[C@@H](CC(=O)O)C(=O)N[C@H](C)C(=O)N[C@@H](CC(=O)O)C(=O)NCC(=O)N[C@H](CO)C(=O)N[C@@H]([C@H](C)CC(=O)O)C(=O)N[C@@H](CC(=O)c2ccccc2N)C(=O)O[C@@H]1C` [Daptomycin, daptomycin], the MIC in the series with E. faecalis (VanA) and with E. faecalis (control) was 2.5 µM (≈ 4.05 µg/mL) throughout.
On to `C[C@@H](O)[C@H]1C(=O)N2C(C(=O)O)=C(S[C@@H]3CN[C@H](C(=O)N(C)C)C3)[C@H](C)[C@H]12` [Meropenem, meropenem], for which the MIC with E. coli (WT) is < 0.33 µM; in the series on E. coli (Tol-), < 0.33 µM; against E. aerogenes (R:Cep), < 0.33 µM; in the series on P. aeruginosa (R:Mero), > 166 µM.
As for `CCn1cc(C(=O)O)c(=O)c2cc(F)c(N3CCNCC3)cc21` [Norfloxacin, norfloxacin], in the series on S. aureus 1199B [3], the MIC amounted to 64 µM (≈ 20.4 µg/mL). In other words, the double-digit micromolar range.
As to `COC(=O)[C@H]1[C@H]2C[C@@H]3c4[nH]c5cc(OC)ccc5c4CCN3C[C@H]2C[C@@H](OC(=O)c2cc(OC)c(OC)c(OC)c2)[C@@H]1OC` [Reserpine, reserpine], the inhibition at 4 µM at NorA efflux pump is ~30%.
The molecule `CN(C)[C@@H]1C(O)=C(C(N)=O)C(=O)[C@@]2(O)C(O)=C3C(=O)c4c(O)cccc4[C@@](C)(O)[C@H]3C[C@@H]12` [Tetracycline, tetracycline] had an MIC with tet^R E. coli [4] of 900 ± 50 µM (≈ 400 µg/mL).
With `CC(C)[C@@H]1NC(=O)[C@H](C)OC(=O)[C@@H](C(C)C)NC(=O)[C@@H](C(C)C)OC(=O)[C@H](C(C)C)NC(=O)[C@H](C)OC(=O)[C@@H](C(C)C)NC(=O)[C@@H](C(C)C)OC(=O)[C@H](C(C)C)NC(=O)[C@H](C)OC(=O)[C@@H](C(C)C)NC(=O)[C@@H](C(C)C)OC1=O` [Valinomycin, valinomycin], the Fold enhancement in the series with tet^R E. coli [2] came out at 2 fold. Further, in series [5], the solubility entry is reported as “insoluble at >20 μM”.
In the case of `CN[C@H](CC(C)C)C(=O)N[C@H]1C(=O)N[C@@H](CC(N)=O)C(=O)N[C@H]2C(=O)N[C@H]3C(=O)N[C@H](C(=O)N[C@H](C(=O)O)c4cc(O)cc(O)c4-c4cc3ccc4O)[C@H](O)c3ccc(c(Cl)c3)Oc3cc2cc(c3O[C@@H]2O[C@H](CO)[C@@H](O)[C@H](O)[C@H]2O[C@H]2C[C@](C)(N)[C@H](O)[C@H](C)O2)Oc2ccc(cc2Cl)[C@H]1O` [Vancomycin, vancomycin], the MIC is < 0.1 µM against S. pneumoniae (control); 1 to 2 µM (≈ 1.45 to 2.9 µg/mL) against MRSA; 1 µM (≈ 1.45 µg/mL) in the series on MRSA (control); 1 µM (≈ 1.45 µg/mL) with MRSA (USA 300); 0.5 µM (≈ 0.725 µg/mL) in the series on S. aureus (control); 1 µM (≈ 1.45 µg/mL) against MRSA (USA100).
Turning to `CN(C)c1ccc(O)c2c1C[C@H]1C[C@H]3[C@H](N(C)C)C(O)=C(C(N)=O)C(=O)[C@@]3(O)C(O)=C1C2=O` [minocycline], the “resistance development, increase in MIC” value in the series with tet^R E. coli [6] came to 40 fold.
For Triton X-100, the “membrane permeability (propidium iodide)” value with S. aureus 1199B [7] and with tet^R E. coli [8] (0.1% (1.6 mM)) was “increases membrane permeability” in each case. In addition, the Fold enhancement in the series on tet^R E. coli [2] was determined as 2 fold.
Regarding colistin, in the series with Cos-7 cells, the “survival of Cos-7” value is recorded as “non-cytotoxic”. The “survival of HEK-293” value in the series on HEK-293 cells was “about 60%”. For the same molecule, the “concentration that increases membrane permeability (propidium iodide)” value with tet^R E. coli [8] was ≥ 2 µM.
In the case of gramicidin-D, the Fold enhancement with tet^R E. coli [2] is 1 fold. Besides, the “K+ release, percent of total potassium pool” value in the series on tet^R E. coli [9] is given as 50–60%. In addition, the solubility entry in series [5] is recorded as “insoluble at >20 μM”.
